Bioassay records (PubChem BioAssay)
Rows were chosen to be rich in hits. Some 0.86% of all compounds tested hit in one or more screens of this group.
Rtt109 Vps75: C. albicans Rtt109 histone acetyltransferase inhibition; purified Rtt109/Vps75, ThioGlo CoA-SH fluorescence, 4 h; Q5AAJ8; inhibition, % at 34.9 µM; AID 540336; 330,000 tested, 0.16% active;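 active = inhibition of at least 50% in every replicate; inconclusive = best replicate reaches 50% inhibition but some replicates fall short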
Target sequence (Q5AAJ8 whole entry, looked up): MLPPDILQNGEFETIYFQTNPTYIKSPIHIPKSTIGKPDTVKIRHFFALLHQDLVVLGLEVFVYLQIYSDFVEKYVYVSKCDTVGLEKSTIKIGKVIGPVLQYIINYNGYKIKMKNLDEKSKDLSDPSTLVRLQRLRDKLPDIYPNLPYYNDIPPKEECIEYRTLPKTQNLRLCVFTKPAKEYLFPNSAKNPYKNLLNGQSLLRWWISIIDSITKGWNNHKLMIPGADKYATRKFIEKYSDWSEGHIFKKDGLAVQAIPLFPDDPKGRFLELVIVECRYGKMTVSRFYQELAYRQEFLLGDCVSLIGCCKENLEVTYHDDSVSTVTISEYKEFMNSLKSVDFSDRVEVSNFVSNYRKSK
AF4-AF9 inh: blocks AF4 peptide binding to human AF9; P42568; AlphaScreen, biotin-AF4 peptide binding to FLAG-AF9; inhibition, % at 10 µM; 350,000 tested, 0.47% active; AID 651704;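 active = every replicate reaching a set inhibition limit, whatever the replicate mean, cut at about 25% in these data; inconclusive = mean inhibition reaches that limit but some replicates miss it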
S100A4 inh HTS: S100A4-myosin IIA interaction inhibition; P26447; S100A4/TAMRA-MyoIIA peptide fluorescence polarization; 360,000 tested, 0.14% active; inhibition, % at 10.7 µM;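 active = mean inhibition of at least 70% across replicates, with every replicate also reaching that level; inconclusive = mean inhibition reaches 70% but some replicates fall short; inactive = mean inhibition below 70%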
Target sequence (P26447 whole entry, looked up): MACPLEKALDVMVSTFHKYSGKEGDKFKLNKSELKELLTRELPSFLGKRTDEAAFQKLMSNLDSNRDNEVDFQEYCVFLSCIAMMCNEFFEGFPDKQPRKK
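Assay system: human S100A4 monomer with TAMRA-labelled myosin IIA peptide / Buffer or medium: Calcium-containing HEPES buffer, pH 7.2 / Reagent: TAMRA-labelled myosin IIA heavy-chain peptide probe, 5 nM / Compound: one dose per compound / Timing: polarization read 5 min after assay mix addition, stable 5–60 min / Benchmarks: neutral control DMSO, positive control TFP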
miR-122 sensor: miR-122 inhibition in Huh7 cells; Huh7 miR-122 Renilla luciferase sensor, 48 h; neutral wells = 0, positive control = 100; activation (reporter increase), % at 12.5 µM; 340,000 tested, 0.3% active; AID 602342;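 active = mean replicate activation score at least 90 and every replicate individually at or above 90; inconclusive = only one of the two criteria met; inactive = neither criterion met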;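 also: higher luciferase means less miR-122 activity so hits act as miR-122 inhibitors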
ERAP1 HTS inh: ERAP1 (human) enzyme inhibition | 340,000 tested, 0.15% active | recombinant ERAP1, Leu-AMC fluorescence, 60 min | inhibition, % at 10.7 µM | Q9NZ08 | AID 652197;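 active = mean replicate inhibition of at least 30%, or all replicates individually reaching that 30% level; inactive = mean below 30% and not every replicate reaching it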
A number is an active result; – = inactive; ? = inconclusive; · = no result given; + = active, no number; [ ] = dose if it differs, or a comment.

SMILES	Rtt109 Vps75	AF4-AF9 inh	S100A4 inh HTS	miR-122 sensor	ERAP1 HTS inh
O=C(NC1CCCC1)C(c1ccccc1F)N(C(=O)Cc1cccs1)c1ccc2c(c1)OCCO2 (stereo unspecified)	–	–	–	172.1	–
COCCN(C(=O)C1CCN(C(=O)c2ccccc2C)CC1)c1c(N)n(CC(C)C)c(=O)[nH]c1=O	–	–	–	–	90.7
Cc1cc(S(=O)(=O)Nc2cc(C)c(O)c(C)c2)c(C)s1	–	·	·	196	·
Cc1noc(C)c1NC(=O)N(C)C[C@@H]1Oc2cc(C#CCC(C)C)ccc2S(=O)(=O)N([C@@H](C)CO)C[C@@H]1C	·	28	–	–	–
C[C@@H](NC(=O)C[C@H]1C[C@@H]2c3cc(NC(=O)C4CCOCC4)ccc3O[C@@H]2[C@@H](CO)O1)c1ccccc1	·	–	–	–	–
C[C@H](CO)N1C[C@H](C)[C@@H](CN(C)Cc2ccc(C(=O)O)cc2)OCCCC[C@H](C)Oc2ccc(NC(=O)Nc3ccccc3)cc2C1=O	·	–	–	–	–
CCn1c(C)c(C)c2cc(C(=O)NCCCN3CCCCC3)ccc21	–	–	–	–	–
C[C@H](CO)N1C[C@H](C)[C@H](CN(C)S(=O)(=O)c2ccc3c(c2)OCCCO3)OCc2cnnn2CCCC1=O	·	–	–	–	–
NCC[C@H]1CC[C@@H](NS(=O)(=O)c2ccc(Cl)cc2)[C@H](CO)O1	·	–	–	·	–
COc1ccc(OC)c(S(=O)(=O)Nc2ccc(C(N)=O)cc2)c1	–	–	–	–	–
CCCN1C[C@H](C)[C@@H](OC)CN(C)C(=O)c2cc(NC(=O)Nc3ccccc3F)ccc2OC[C@H]1C	·	–	–	·	·
O=C(NCc1ccccn1)[C@H]1[C@H](CO)[C@H]2Cn3c(cccc3=O)[C@@H]1N2CC1CCCC1	·	–	–	·	–
COc1ccc2c3c([nH]c2c1)[C@@H](CO)N(C(=O)CN(C)C)CC31CN(Cc2ccccc2)C1	·	–	–	·	–
CCOc1ccc(CC(=N)C2=C(O)CC(C)(C)CC2=O)cc1OCC	–	·	·	133	·
Cn1cnc(S(=O)(=O)N2C[C@@H](O)COC[C@H]3O[C@@H](CC(=O)NC4CCCC4)CC[C@@H]32)c1	·	–	–	126.8[16.7 µM]	–
CC(=NNC(=S)N1CCCCC1)c1ccccn1	·	–	–	·	–
CN1/C(=C\C=C2/SC(=S)NC2=O)C(C)(C)c2ccccc21	–	–	103.7	–	–
CCOc1ccccc1NS(=O)(=O)c1ccc(-c2cnc(C3CC3)o2)cc1	–	–	–	127	–
COc1cccc(OCc2nnc(SCc3cc(=O)[nH]c4ccccc34)o2)c1	–	38	–	·	–
CCN(CC)c1ccc(CNc2ccc3c(c2)ncn3CC)cc1	·	44.8	–	·	–
Cc1cccc(N2CCN(C(=O)Cn3sc4nc(C)cc(C)c4c3=O)CC2C)c1 (stereo unspecified)	158.9	·	·	–	·
CC(=O)NC(CC(=O)O)c1ccccc1 (stereo unspecified)	–	–	–	–	–
CCC(=O)N1CC2(CN(Cc3ccccc3Cl)C2)c2c([nH]c3cc(OC)ccc23)[C@H]1CO	·	30	–	·	–
CCCCCC[N+](C)(C)CCSSCC[N+](C)(C)CCCCCC	–	–	–	–	·
COc1ccc2c3c([nH]c2c1)[C@@H](CO)N(C(C)=O)CC31CN(C(C)=O)C1	·	–	–	·	–
SMILES	Rtt109 Vps75	AF4-AF9 inh	S100A4 inh HTS	miR-122 sensor	ERAP1 HTS inh
C[C@@H]1CCCCO[C@@H](CN(C)C)[C@H](C)CN([C@H](C)CO)C(=O)c2cc(N(C)C)ccc2O1	·	–	–	–	–
COc1cc2ccccc2cc1C(=O)N(CCN(C)C)c1nc2c(OC)ccc(OC)c2s1	–	50	–	–	–
CCC(=O)N1CC(=O)N2[C@H](C1)[C@H](c1ccc(-c3cccc(C(=O)N(C)C)c3)cc1)[C@@H]2CO	·	–	–	·	–
COc1cc(N=Nc2ccccc2C(=O)O)ccc1O	–	–	–	·	–
O=S(=O)(c1ccccc1)c1cc(O)ccc1O	–	–	–	220.8	–
CN(C)CCCNC(=O)C[C@H]1C[C@H](C(=O)N2CCCCC2)[C@@]2(C)c3[nH]c4cc(-c5ccco5)ccc4c3CCN2C1=O	–	–	–	–	·
CCc1ccc(C(=O)CSc2ncn[nH]2)cc1	+	·	·	–	·
CN(C)c1ccc(C(c2ccc(N(C)C)cc2)c2ccc([N+](=O)[O-])cc2)cc1	–	27	–	–	–
COC(=O)C1CC23C=CCN4CCC5(c6ccccc6NC15C2C)C43 (stereo unspecified)	–	–	–	147.5	–
Cc1ccc(-n2c(SCC(=O)N3CCOCC3)nnc2-c2cccnc2)cc1	–	–	–	·	–
Cc1ccc(S(=O)(=O)Nc2ccc3ccccc3c2)cc1	–	–	–	118	–
C[C@H](CO)N1C[C@H](C)[C@@H](CN(C)Cc2ccc(C(F)(F)F)cc2)Oc2ccc(N(C)C)cc2CC1=O	·	33	–	–	–
NC(=O)c1c(NC(=O)c2cccs2)sc2c1CCCCCC2	–	·	·	–	·
CNC(=O)C[C@@H]1CC[C@H]2[C@@H](COC[C@H](O)CN2C(=O)c2ccccn2)O1	·	–	–	–	–
C[C@@H]1CN([C@@H](C)CO)S(=O)(=O)c2ccc(-c3ccc(C(=O)N(C)C)cc3)cc2O[C@@H]1CN(C)C(=O)C1CCCCC1	·	30	–	–	–
Cc1noc(C)c1NC(=O)N(C)C[C@H]1Oc2ncc(C#CC(C)C)cc2C(=O)N([C@@H](C)CO)C[C@@H]1C	·	–	–	–	–
CC#CC[N+](C)(C)CCCCCCCCCCCC	–	–	–	·	42.4
C[C@H](CO)N1C[C@H](C)[C@H](CN(C)C(=O)c2cnccn2)Oc2ncc(-c3cccc(F)c3)cc2C1=O	·	–	–	–	–
COC(=O)c1ccc(C)c(NS(=O)(=O)c2ccc(OC)c(OC)c2)c1	–	·	·	131	·
CCC(C)NC(C(=O)Nc1ccc(Cl)c([N+](=O)[O-])c1)c1ccccc1 (stereo unspecified)	–	·	·	·	·
CCC(=O)Nc1ccc2c(c1)C(=O)N(C)C[C@H](OC)[C@H](C)CN(C(=O)C1CC1)[C@H](C)CO2	·	–	–	·	–
COc1cc(Br)cc(/C=N/NC(=O)Cc2ccccc2)c1O	–	79	–	·	–
CN1CCN(C(=O)C[C@H]2CC[C@H]3[C@H](COc4ccc(NC(=O)C5CCCC5)cc4C(=O)N3C)O2)CC1	·	–	–	·	–
CC(C)NC(=O)N(C)C[C@H]1OCc2ccccc2-c2ccccc2C(=O)N([C@@H](C)CO)C[C@@H]1C	·	–	–	·	–
